The array DNA melting data of Ke et al. (doi:10.1101/2024.01.08.574731)

Experiments:
[1] = melting temperature; fluorescence melt of hairpins on a sequencing array, two-state fit, raised by 9.35 °C to match UV melts; details: sodium 0.088 M
Procedure, shortened: (§1)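 With Cy3 and quencher oligos annealed, library hairpins on a sequenced MiSeq flow cell were imaged for Cy3 fluorescence in 50 mM Na-HEPES pH 8.0, 25 mM NaCl, in 2.5 °C steps up to 60 °C. Melting temperature and folding enthalpy were derived from bootstrapped two-state fits of signals normalised to pre-quench Cy3 and to control constructs. Four replicates were combined by inverse variance, with fitted temperatures raised by 9.35 °C to match UV melts.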

[2] = folding enthalpy; higher = less favourable; fluorescence melt of hairpins on a sequencing array, two-state fit; details: sodium 0.088 M
Procedure, shortened: as §1

AAAACGAAAGTTTT (((((....)))))
Tm [1]: 47.3 °C
folding enthalpy [2]: -14.8 kcal/mol

AAACAGAAATGTTT (((((....)))))
Tm [1]: 25.3 °C
folding enthalpy [2]: -11.4 kcal/mol

AAACGGAAACGTTT (((((....)))))
Tm [1]: 45.1 °C
folding enthalpy [2]: -21.3 kcal/mol

AAACTGAAAAGTTT (((((....)))))
Tm [1]: 33.6 °C
folding enthalpy [2]: -13.4 kcal/mol

AACATGAAAATGTT (((((....)))))
Tm [1]: 33.6 °C
folding enthalpy [2]: -14.7 kcal/mol

AACCGGAAACGGTT (((((....)))))
Tm [1]: 50 °C
folding enthalpy [2]: -19.8 kcal/mol

AAGCAGAAATGCTT (((((....)))))
Tm [1]: 42.1 °C
folding enthalpy [2]: -16.8 kcal/mol

AAGTGGAAACACTT (((((....)))))
Tm [1]: 42 °C
folding enthalpy [2]: -19.6 kcal/mol

AATCGGAAACGATT (((((....)))))
Tm [1]: 44.5 °C
folding enthalpy [2]: -22.9 kcal/mol

AATGCGAAAGCATT (((((....)))))
Tm [1]: 64.9 °C
folding enthalpy [2]: -15.3 kcal/mol

AATTCGAAAGAATT (((((....)))))
Tm [1]: 43.3 °C
folding enthalpy [2]: -14.3 kcal/mol

ACACTGAAAAGTGT (((((....)))))
Tm [1]: 47.4 °C
folding enthalpy [2]: -23.4 kcal/mol

ACCGAGAAATCGGT (((((....)))))
Tm [1]: 49.5 °C
folding enthalpy [2]: -18.3 kcal/mol

ACCTAGAAATAGGT (((((....)))))
Tm [1]: 36.8 °C
folding enthalpy [2]: -11.8 kcal/mol

ACCTCGAAAGAGGT (((((....)))))
Tm [1]: 59.5 °C
folding enthalpy [2]: -19.9 kcal/mol

ACGTAGAAATACGT (((((....)))))
Tm [1]: 37.9 °C
folding enthalpy [2]: -19.9 kcal/mol

ACGTTGAAAAACGT (((((....)))))
Tm [1]: 47.1 °C
folding enthalpy [2]: -20.2 kcal/mol

AGAACCAGAAATGGTTCT (((((((....)))))))
Tm [1]: 55.2 °C
folding enthalpy [2]: -31.4 kcal/mol

AGAACGAAAGTTCT (((((....)))))
Tm [1]: 53.1 °C
folding enthalpy [2]: -19.9 kcal/mol

AGAATGAAAATTCT (((((....)))))
Tm [1]: 25.9 °C
folding enthalpy [2]: -10.8 kcal/mol

AGAGGGAAACCTCT (((((....)))))
Tm [1]: 43.4 °C
folding enthalpy [2]: -16.6 kcal/mol

AGCTAGAAATAGCT (((((....)))))
Tm [1]: 41.3 °C
folding enthalpy [2]: -14.9 kcal/mol

AGGGAGAAATCCCT (((((....)))))
Tm [1]: 42 °C
folding enthalpy [2]: -18.6 kcal/mol

AGGTCGAAAGACCT (((((....)))))
Tm [1]: 67.4 °C
folding enthalpy [2]: -22.1 kcal/mol

AGTAGGAAACTACT (((((....)))))
Tm [1]: 33.2 °C
folding enthalpy [2]: -16.9 kcal/mol

AGTGAGAAATCACT (((((....)))))
Tm [1]: 38.5 °C
folding enthalpy [2]: -15.7 kcal/mol

AGTTGGAAACAACT (((((....)))))
Tm [1]: 43.2 °C
folding enthalpy [2]: -19.9 kcal/mol

AGTTTGAAAAAACT (((((....)))))
Tm [1]: 33 °C
folding enthalpy [2]: -12.1 kcal/mol

ATAGCGAAAGCTAT (((((....)))))
Tm [1]: 54 °C
folding enthalpy [2]: -15.9 kcal/mol

ATCACGAAAGTGAT (((((....)))))
Tm [1]: 54.8 °C
folding enthalpy [2]: -25.6 kcal/mol

ATCAGGAAACTGAT (((((....)))))
Tm [1]: 40.6 °C
folding enthalpy [2]: -16.5 kcal/mol

ATCTCGAAAGAGAT (((((....)))))
Tm [1]: 51.1 °C
folding enthalpy [2]: -20.9 kcal/mol

ATGCAGAAATGCAT (((((....)))))
Tm [1]: 46.2 °C
folding enthalpy [2]: -24.1 kcal/mol

ATGGAGAAATCCAT (((((....)))))
Tm [1]: 36 °C
folding enthalpy [2]: -14.6 kcal/mol

ATTACGAAAGTAAT (((((....)))))
Tm [1]: 44.4 °C
folding enthalpy [2]: -17.5 kcal/mol

ATTCAGAAATGAAT (((((....)))))
Tm [1]: 29.3 °C
folding enthalpy [2]: -11.5 kcal/mol

CAAATGAAAATTTG (((((....)))))
Tm [1]: 32.8 °C
folding enthalpy [2]: -12.8 kcal/mol

CAACCCGAAAGGCTTG (((.((....)).)))
Tm [1]: 30.2 °C
folding enthalpy [2]: -16 kcal/mol

CAAGTGAAAACTTG (((((....)))))
Tm [1]: 42.9 °C
folding enthalpy [2]: -23.7 kcal/mol

CACCGGAAACGGTG (((((....)))))
Tm [1]: 60.5 °C
folding enthalpy [2]: -30 kcal/mol

CACTGGAAACAGTG (((((....)))))
Tm [1]: 50.7 °C
folding enthalpy [2]: -26.7 kcal/mol

CAGAAGAAATTCTG (((((....)))))
Tm [1]: 33.8 °C
folding enthalpy [2]: -12.7 kcal/mol

CAGAGGAAACTCTG (((((....)))))
Tm [1]: 45 °C
folding enthalpy [2]: -21.1 kcal/mol

CAGATGAAAATCTG (((((....)))))
Tm [1]: 44.4 °C
folding enthalpy [2]: -22.9 kcal/mol

CAGCGGAAACGCTG (((((....)))))
Tm [1]: 69.3 °C
folding enthalpy [2]: -20.8 kcal/mol

CATCGGAAACGATG (((((....)))))
Tm [1]: 53.5 °C
folding enthalpy [2]: -25.8 kcal/mol

CATTCGAAAGAATG (((((....)))))
Tm [1]: 49.7 °C
folding enthalpy [2]: -23.2 kcal/mol

CCACAGAAATGTGG (((((....)))))
Tm [1]: 50.5 °C
folding enthalpy [2]: -18.5 kcal/mol
